experiment: Toxicity liver stage against HepG2, at 10uM; format: cell-based; set-up: test concentration 10 uM, cell line HepG2-A16-CD81EGFP; settings: human, HepG2-A16-CD81EGFP cells; read-out: INHIBITION
How it was run: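 Uninfected HepG2-A16-CD81EGFP cells, 3 × 10^3 per well, 1536-well, plated on prespotted compound at 10 μM final, parasite-free screening media added to match infected plates; puromycin 10 μM positive, DMSO 0.5% negative; run in parallel with 48 h PbLuc assay at 37 °C, 5% CO2; viability by CellTiter-Glo luminescence, normalized to controls.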

| Structure (SMILES) | cytotoxicity at 10 µM [%] |
| --- | --- |
| COc1ncccc1CN1C[C@@H]2CN(c3ncccn3)C[C@@H]2C1 | -5.11 |
| CCC1=N[C@@]2(CC[C@@H]3CN(C(=O)NCC4CCCCC4)C[C@@H]32)C(=O)N1 | -70.2 |
| COCCN(Cc1ccccc1Cl)c1nc(CCN)nc2ccccc12 | 12.9 |
| Cc1cc(C2CCCCN2C(=O)CN2C(=O)OC(C)(C)C2=O)no1 (stereo not given) | 3.35 |
| OC1(CN2CCCCC2)CCN(c2cccc(C(F)(F)F)n2)C1 (stereo not given) | -10.4 |
| CCCOCC(=O)N1CCCC(c2nnc(CN3CCCCC3)n2C)C1 (stereo not given) | -2.34 |
| Cc1cc(CC(C)Nc2nc(-c3cccnc3)nc3c2CNC3)[nH]n1 (stereo not given) | 3.28 |
| CCN(Cc1ccccc1)C(=O)CCN1CC(O)C1 | 7.48 |
| Cc1cc(C(=O)N2C[C@H](CO)C[C@H](CN3CCOCC3)C2)cnc1C | 3.98 |
| Cc1cc(NCC2CCS(=O)(=O)C2)n2nc(C)cc2n1 (stereo not given) | 1.41 |
| Cc1ncc(C)c(N2CCC(CCc3ccccc3)(C(=O)O)CC2)n1 | 3.49 |
| CC1(Cc2ccc3c(c2)OCO3)CCCN(S(=O)(=O)N2CCOCC2)C1 (stereo not given) | -5.39 |
| CCNC(=O)[C@@H]1C[C@H](N)CN1Cc1ccc(-c2ccccc2C#N)o1 | -38.2 |
| Cc1ccsc1CN(C)CCc1scnc1C | -17.6 |
| CCCc1nnc(N2CCC3(CCC(=O)N(C)C3)CC2)o1 | 3.96 |
| c1ccc(CCN2CCCC(Cn3ccnc3)C2)cc1 (stereo not given) | 1.43 |
| O=C(c1cnc(O)cn1)N(Cc1ccsc1)CC1CCCO1 (stereo not given) | 3.7 |
| Cc1cccc(CN2CCN(c3ncnc4[nH]cnc34)CC2CCO)n1 (stereo not given) | -3.09 |
| Cc1cc(C(=O)N2C[C@H](C(C)C)[C@@H](N(C)C)C2)cs1 | -0.421 |
| CCCc1cc(C(=O)N2CCC3(CCCN(CCO)C3=O)C2)cs1 (stereo not given) | -144 |
| Cc1nc(C(F)(F)F)nc(N2CCC3(CC2)CC(C(=O)O)N(C)C3)c1C (stereo not given) | -4.14 |
| Cc1ocnc1C(=O)N1CCC2(CC1)c1nc[nH]c1CCN2CC(C)C | -11.4 |
| CC(=O)N1CCC(N[C@@H]2CC[C@@H]2NS(=O)(=O)c2cccnc2)CC1 | 2.98 |
| CN1CC[C@H]2CN(C(=O)COCc3nc4cc(F)ccc4[nH]3)C[C@H]21 | 2.77 |
| CC1(C)CN(C(=O)CC2CCC2)C[C@]1(C)O | -9.15 |
| Cc1ccsc1CN1CCCC(CNC(=O)c2ccc(N)nc2)C1 (stereo not given) | -2.25 |
| Cc1ccc(-c2cn[nH]c2C2CCCN(c3nccc(N)n3)C2)cc1 (stereo not given) | 15.6 |
| O=C(CCc1cc2n(n1)CCCN(C(=O)c1ccccn1)C2)NC1CC1 | -13.7 |

| Structure (SMILES) | cytotoxicity at 10 µM [%] |
| --- | --- |
| Cc1cc(C)n(NC(=O)c2ccccc2F)c(=O)c1 | -13.2 |
| CCN(CC)C1COc2c(cc(Br)c(C)c2C)C1=O (stereo not given) | 0.331 |
| Cc1cc(CN2CCCC2c2noc(C(C)C)n2)on1 (stereo not given) | -0.713 |
| CN1CCN(C2CCN(CCCOc3ccc(F)cc3)CC2)C1=O | 0.28 |
| Cc1cc(CN2CCCC2c2c(C)nn(C)c2Cl)on1 (stereo not given) | -4.77 |
| Cc1nc2ccnn2c(C)c1CCC(=O)N1CCN(CCO)CC1 | -6.29 |
| CC(C)(CNC(=O)COc1cccc(F)c1)C(N)=O | -4.89 |
| Cc1cccc(OCC(O)CN2CCC(Cn3cccn3)CC2)c1 (stereo not given) | -1.43 |
| Cc1ccc(CN2CCCN(Cc3cscn3)CC2)cc1 | -8.47 |
| N#Cc1ccc(OCC(=O)N2CCCC(n3cccn3)C2)cc1 (stereo not given) | -2.83 |
| Cc1cnn(CC2CCCCN2C(=O)c2cccc3c2OCO3)c1 (stereo not given) | -4.89 |
| O=C(CCc1ccc(F)cc1)NS(=O)(=O)c1ccc2c(c1)OCCCO2 | 4.4 |
| CCc1ncc2c(n1)CN(Cc1nc(-c3ccccn3)no1)CC2 | -20.9 |
| COc1c(CNC2CCOc3ccccc32)c(C(C)C)nn1C (stereo not given) | -0.169 |
| O=C(CN1CCC(N2CCNC2=O)CC1)NCC(F)(F)F | -3.35 |
| Cc1cnn(CC(C)NCc2csc(-c3cnn(C)c3)n2)c1 (stereo not given) | 5.32 |
| COCC(=O)N1CCC2(CC1)NC(=O)c1ccccc12 | 3.15 |
| CCN(CC)C(=O)c1cc(C2CCCN2C)ccn1 (stereo not given) | -3.24 |
| COCCN1CCOCC2(CCCN(Cc3cccc(F)c3)C2)C1 (stereo not given) | 0.346 |
| Cc1noc(C)c1CN1CC[C@H]2[C@H]1CCN2CC1CCOCC1 | 2 |
| COc1ccccc1CNC(Cc1cccs1)c1nc(C)cs1 (stereo not given) | -6.12 |
| O=C(c1ccncc1)N1C[C@@H]2CCN(c3cccnc3)C[C@@H]2C1 | -71.5 |
| CN1CCN(Cc2cccc(C#N)c2)Cc2cccnc21 | -83.2 |
| Cc1noc(C)c1CN1CCN(CC2CC2)c2ncccc2C1 | 5.56 |
| Cc1cccc(-c2ccc3nc(C4CCN(CC5CC5)CC4)nn3c2)c1 | -12.2 |
| CC1CCC(C(=O)N2CCC(n3cc(C4(O)CCCC4)nn3)CC2)CC1 (stereo not given) | 9.08 |
| CC1=C(C#N)C(=O)NC(=O)/C1=C\c1c(C)[nH]n(-c2ccc(C)cc2)c1=O | 1.91 |

From ChEMBL document CHEMBL4513216, “Probing the Open Global Health Chemical Diversity Library for Multistage-Active Starting Points for Next-Generation Antimalarials” (ACS Infect Dis, 2020)
